Measurements as given in ChEMBL document CHEMBL1275305, “Synthesis and in vitro study of pseudo-peptide thioureas containing α-aminophosphonate moiety as potential antitumor agents” (Eur J Med Chem, 2010).
pIC50: −log10 of the molar value.

What was measured:
BGC-823 [1] = experiment: Antitumor activity against human BGC823 cells assessed as growth inhibition at 10 uM after 24 hrs by relative to control; type: functional; conditions: BGC-823, 24 h
Outline: (§1)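 MTT growth-inhibition screen: 2.0×10^4 cells per well incubated with test compound for 24 h at 37 °C under 5% CO2. MTT then added, supernatant discarded and DMSO added. Absorbance read at 595 nm. Three separate experiments, each run in triplicate.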

Bcap37 = experiment: Antitumor activity against human Bcap37 cells assessed as growth inhibition at 10 uM after 24 hrs by relative to control; type: functional; conditions: Bcap37, 24 h; outline: as §1
PC-3 [2] = experiment: Antitumor activity against human PC3 cells assessed as growth inhibition at 10 uM after 24 hrs by relative to control; type: functional; conditions: PC-3, 24 h; outline: as §1
PC-3 [3] = experiment: Cytotoxicity against human PC3 cells at 5 uM after 72 hrs by relative to control; type: functional; conditions: PC-3, 72 h
Outline: (§2)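 Cells grown in RPMI 1640 with 10% FBS and plated at 2×10^3 cells/well. Compounds were taken up in DMSO, diluted in medium and given at 1-100 µM for 72 h. Controls received 0.1% DMSO. MTT was read 4 h later as formazan absorbance at 595 nm. % cytotoxicity was blank-corrected against control, IC50 taken at 50% cell survival. Three experiments, each in triplicate.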

PC-3 [4] = experiment: Cytotoxicity against human PC3 cells at 1 uM after 72 hrs by relative to control; type: functional; conditions: PC-3, 72 h; outline: as §2
PC-3 [5] = experiment: Cytotoxicity against human PC3 cells at 10 uM after 72 hrs by relative to control; type: functional; conditions: PC-3, 72 h; outline: as §2
PC-3 [6] = experiment: Cytotoxicity against human PC3 cells at 20 uM after 72 hrs by relative to control; type: functional; conditions: PC-3, 72 h; outline: as §2
PC-3 [7] = experiment: Cytotoxicity against human PC3 cells after 72 hrs by MTT assay; type: functional, cell-based; conditions: PC-3, 72 h; outline: as §2
BGC-823 [8] = experiment: Cytotoxicity against human BGC823 cells at 5 uM after 72 hrs by relative to control; type: functional; conditions: BGC-823, 72 h; outline: as §2
BGC-823 [9] = experiment: Cytotoxicity against human BGC823 cells at 10 uM after 72 hrs by relative to control; type: functional; conditions: BGC-823, 72 h; outline: as §2
BGC-823 [10] = experiment: Cytotoxicity against human BGC823 cells at 1 uM after 72 hrs by relative to control; type: functional; conditions: BGC-823, 72 h; outline: as §2
BGC-823 [11] = experiment: Cytotoxicity against human BGC823 cells after 72 hrs by MTT assay; type: functional, cell-based; conditions: BGC-823, 72 h; outline: as §2
BGC-823 [12] = experiment: Cytotoxicity against human BGC823 cells at 20 uM after 72 hrs by relative to control; type: functional; conditions: BGC-823, 72 h; outline: as §2

SMILES | inhibition at 10 µM (BGC-823 [1]) [%] | inhibition at 10 µM (Bcap37) [%] | inhibition at 10 µM (PC-3 [2]) [%] | further results
CCCCOP(=O)(OCCCC)C(NC(=S)N[C@@H](Cc1ccccc1)C(=O)NCc1ccccc1F)c1ccccc1 (stereo partly drawn) | 30.1 | 32.1 | 22.5 | 
CCCCOP(=O)(OCCCC)C(NC(=S)N[C@@H](Cc1ccccc1)C(=O)NCc1ccc(F)cc1)c1ccccc1 (stereo partly drawn) | 26.1 | 48.4 | 19.7 | 
CCCCOP(=O)(OCCCC)C(NC(=S)N[C@H](Cc1ccccc1)C(=O)NCc1ccccc1F)c1ccccc1 (stereo partly drawn) | 30.1 | 34 | 18 | 
CCCCOP(=O)(OCCCC)C(NC(=S)N[C@H](Cc1ccccc1)C(=O)NCc1ccc(F)cc1)c1ccccc1 (stereo partly drawn) | 33.2 | 35.8 | 33.6 | 
CCCCOP(=O)(OCCCC)C(NC(=S)N[C@H](Cc1ccccc1)C(=O)NCc1ccccc1)c1ccccc1 (stereo partly drawn) | 22.7 | 46.6 | 21.7 | 
CCOP(=O)(OCC)C(NC(=S)N[C@H](Cc1ccccc1)C(=O)NCc1ccccc1F)c1ccccc1 (stereo partly drawn) | 30.1 | 70.2 | 73.1 | inhibition at 5 µM (PC-3 [3]): 45.6%; inhibition at 1 µM (PC-3 [4]): 4.9%; inhibition at 10 µM (PC-3 [5]): 73.1%; inhibition at 20 µM (PC-3 [6]): 97.2%; pIC50 (PC-3 [7]): 5.17
CCCOP(=O)(OCCC)C(NC(=S)N[C@H](Cc1ccccc1)C(=O)NCc1ccccc1F)c1ccccc1 (stereo partly drawn) | 11.1 | 17.2 | 30.6 | 
CCOP(=O)(OCC)C(NC(=S)N[C@@H](Cc1ccccc1)C(=O)NCc1ccccc1)c1ccccc1 (stereo partly drawn) | 18.3 | 16.9 | 20.1 | 
CC(C)OP(=O)(OC(C)C)C(NC(=S)N[C@H](Cc1ccccc1)C(=O)NCc1ccccc1F)c1ccccc1 (stereo partly drawn) | 51.6 | 27.8 | 14.3 | 
CCCOP(=O)(OCCC)C(NC(=S)N[C@@H](Cc1ccccc1)C(=O)NCc1ccccc1)c1ccccc1 (stereo partly drawn) | 35.7 | 35.4 | 33.5 | 
CCOP(=O)(OCC)C(NC(=S)N[C@H](Cc1ccccc1)C(=O)NCc1ccc(F)cc1)c1ccccc1 (stereo partly drawn) | 44.5 | 34 | 32.4 | 
CC(C)OP(=O)(OC(C)C)C(NC(=S)N[C@@H](Cc1ccccc1)C(=O)NCc1ccccc1)c1ccccc1 (stereo partly drawn) | 27.9 | 24.4 | 50.1 | inhibition at 5 µM (PC-3 [3]): 12.8%; inhibition at 1 µM (PC-3 [4]): 2.7%; inhibition at 10 µM (PC-3 [5]): 21.8%; inhibition at 20 µM (PC-3 [6]): 50.1%; pIC50 (PC-3 [7]): 4.71
CCCOP(=O)(OCCC)C(NC(=S)N[C@H](Cc1ccccc1)C(=O)NCc1ccc(F)cc1)c1ccccc1 (stereo partly drawn) | 53.9 | 12.6 | 30.6 | 
CCCCOP(=O)(OCCCC)C(NC(=S)N[C@@H](Cc1ccccc1)C(=O)NCc1ccccc1)c1ccccc1 (stereo partly drawn) | 21.1 | 34.5 | 22.8 | 
CC(C)OP(=O)(OC(C)C)C(NC(=S)N[C@H](Cc1ccccc1)C(=O)NCc1ccc(F)cc1)c1ccccc1 (stereo partly drawn) | 20.8 | 27 | 34.8 | 
CCOP(=O)(OCC)C(NC(=S)N[C@@H](Cc1ccccc1)C(=O)NCc1ccccc1F)c1ccccc1 (stereo partly drawn) | 30.1 | 25.9 | 19.3 | 
CCCOP(=O)(OCCC)C(NC(=S)N[C@@H](Cc1ccccc1)C(=O)NCc1ccccc1F)c1ccccc1 (stereo partly drawn) | 11.1 | 44.7 | 18.1 | 
CC(C)OP(=O)(OC(C)C)C(NC(=S)N[C@@H](Cc1ccccc1)C(=O)NCc1ccccc1F)c1ccccc1 (stereo partly drawn) | 47.9 | 44.4 | 26.8 | 
CCOP(=O)(OCC)C(NC(=S)N[C@@H](Cc1ccccc1)C(=O)NCc1ccc(F)cc1)c1ccccc1 (stereo partly drawn) | 22.9 | 26.1 | 27.9 | 
CCCOP(=O)(OCCC)C(NC(=S)N[C@@H](Cc1ccccc1)C(=O)NCc1ccc(F)cc1)c1ccccc1 (stereo partly drawn) | 21 | 24 | 56.7 | inhibition at 5 µM (PC-3 [3]): 19.8%; inhibition at 1 µM (PC-3 [4]): 18.1%; inhibition at 10 µM (PC-3 [5]): 28%; inhibition at 20 µM (PC-3 [6]): 51.2%; pIC50 (PC-3 [7]): 4.66
CC(C)OP(=O)(OC(C)C)C(NC(=S)N[C@@H](Cc1ccccc1)C(=O)NCc1ccc(F)cc1)c1ccccc1 (stereo partly drawn) | 89.1 | 53.1 | 58.6 | inhibition at 5 µM (BGC-823 [8]): 70.1%; inhibition at 10 µM (BGC-823 [9]): 89.1%; inhibition at 5 µM (PC-3 [3]): 17.3%; inhibition at 1 µM (PC-3 [4]): 15.8%; inhibition at 10 µM (PC-3 [5]): 31.4%; inhibition at 1 µM (BGC-823 [10]): 30.6%; inhibition at 20 µM (PC-3 [6]): 66.7%; pIC50 (BGC-823 [11]): 5.33; pIC50 (PC-3 [7]): 4.76; inhibition at 20 µM (BGC-823 [12]): 100%
CCOP(=O)(OCC)C(NC(=S)N[C@H](Cc1ccccc1)C(=O)NCc1ccccc1)c1ccccc1 (stereo partly drawn) | 55.7 | 52.3 | 56.9 | inhibition at 5 µM (PC-3 [3]): 21.2%; inhibition at 1 µM (PC-3 [4]): 10.4%; inhibition at 10 µM (PC-3 [5]): 56.9%; inhibition at 20 µM (PC-3 [6]): 73.8%; pIC50 (PC-3 [7]): 4.95
CCCOP(=O)(OCCC)C(NC(=S)N[C@H](Cc1ccccc1)C(=O)NCc1ccccc1)c1ccccc1 (stereo partly drawn) | 24.4 | 49.1 | 30.8 | 
CC(C)OP(=O)(OC(C)C)C(NC(=S)N[C@H](Cc1ccccc1)C(=O)NCc1ccccc1)c1ccccc1 (stereo partly drawn) | 29 | 22.9 | 30.5 | 
COc1cccc2c1C(=O)c1c(O)c3c(c(O)c1C2=O)C[C@@](O)(C(=O)CO)C[C@@H]3O[C@H]1C[C@H](N)[C@H](O)[C@H](C)O1 [DOXORUBICIN] | 93.8 |  |  | inhibition at 5 µM (PC-3 [3]): 89.4%; inhibition at 1 µM (PC-3 [4]): 36.4%; inhibition at 10 µM (PC-3 [5]): 98%; inhibition at 20 µM (PC-3 [6]): 100%; pIC50 (PC-3 [7]): 5.48
